Results on two molecules are retold here after ChEMBL document CHEMBL3102702, “Protein kinase and HDAC inhibitors from the endophytic fungus Epicoccum nigrum” (J Nat Prod, 2014).

One experiment concerns the target Histone deacetylase. As to the kind of experiment: Inhibition of HDAC in human K562 cell extract using Fluor-de-Lys deacetylase as substrate preincubated for 45 mins measured after 15 mins by fluorescence assay. The class given is protein assay.
Experiment [1] relates to Raji. As to the kind of experiment: Antiproliferative activity against human Raji cells assessed as growth inhibition at 5 uM after 72 hrs. The class given is functional. As to conditions: read-out: GI. In outline: (§1)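 RAJI and U-937 cells from ATCC, grown in RPMI 1640 with 10% heat-inactivated fetal calf serum and 1% antibiotic–antimycotic at 37 °C, humid 5% CO2. Treated 72 h; DMSO-treated cells as negative control; proliferation measured by a previously described method.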

Experiment [2] deals with T1, Serine/threonine-protein kinase Nek2 (Homo sapiens, UniProt P51955).
T1 sequence (P51955 whole entry): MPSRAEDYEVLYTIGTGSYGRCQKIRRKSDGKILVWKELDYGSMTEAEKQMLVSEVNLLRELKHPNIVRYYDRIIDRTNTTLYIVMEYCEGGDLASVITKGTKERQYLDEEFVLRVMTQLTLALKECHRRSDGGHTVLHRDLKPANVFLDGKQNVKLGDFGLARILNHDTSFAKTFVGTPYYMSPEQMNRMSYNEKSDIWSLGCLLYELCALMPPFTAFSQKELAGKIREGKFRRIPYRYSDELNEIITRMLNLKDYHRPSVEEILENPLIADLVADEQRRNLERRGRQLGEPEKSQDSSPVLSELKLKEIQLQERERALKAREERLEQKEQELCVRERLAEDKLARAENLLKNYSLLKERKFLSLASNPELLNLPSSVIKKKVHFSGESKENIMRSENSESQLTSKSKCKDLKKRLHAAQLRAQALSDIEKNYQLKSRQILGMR
As to the kind of experiment: Inhibition of NEK2 (unknown origin).

Experiment [3] in a line: Antiproliferative activity against human U937 cells assessed as growth inhibition at 5 uM after 72 hrs. The class given is functional. As to conditions: U-937, 72 h, read-out: GI. Summed up:
as §1

For experiment [4], the system named is Raji. In words: Antiproliferative activity against human Raji cells assessed as growth inhibition at 25 uM after 72 hrs. The class given is functional. As to conditions: read-out: GI. In outline: as §1
Experiment [5] in a line: Antiproliferative activity against human U937 cells assessed as growth inhibition at 25 uM after 72 hrs. The class given is functional. As to conditions: U-937, 72 h, read-out: GI. Summed up:
as §1

In the case of `Cc1c(O)c(O)c2c(c1C=O)[C@@H]1O[C@H](O2)c2c(C)c(O)c(O)c(O)c2C1=O` (racemic), the half-maximal inhibitory concentration (IC50) against Histone deacetylase was 9.8 µM; in experiment [2], 1.83 µM. Besides, the inhibition of growth at 5 µM is 50% with Raji [1] and 32% in experiment [3].

With `Cc1c(O)c(O)c(O)c(C=O)c1-c1cc2c(C=O)c(C)c(O)c(O)c2o1`, the values for the half-maximal inhibitory concentration (IC50) (against Histone deacetylase; in experiment [2]) were 14.2 µM and 3.78 µM, respectively. Further, the inhibition of growth at 25 µM in the experiment with Raji [4] worked out at 55%; in experiment [5] it was 30%.

By IC50 is commonly meant the point on the concentration scale where inhibition reaches its midpoint. Read a low IC50 as inhibition by little substance.
